Measurements published in ChEMBL document CHEMBL3739406, “Trisubstituted Thieno[3,2-b]pyrrole 5-Carboxamides as Potent Inhibitors of Alphaviruses” (J Med Chem, 2015).
Activity calls are given as the source filed them. No cut-off for these calls is given here.

Assays:
Chikungunya virus [1] = experiment: Antiviral activity against wild type Chikungunya virus IMT infected in HEK293T cells assessed as inhibition of infectivity at 5 uM measured at 24 hrs postinfection by FITC/DAPI staining based array scan VTI HCS reader analysis; format: functional; conditions: HEK-293T
Chikungunya virus [2] = experiment: Antiviral activity against wild type Chikungunya virus IMT infected in HEK293T cells assessed as inhibition of nsP1 protein expression at 5 uM measured at 24 hrs postinfection by Western blot method; format: functional, cell-based; conditions: HEK-293T
Sindbis virus = experiment: Antiviral activity against wild type Sindbis virus infected in HEK293T cells assessed as inhibition of infectivity measured at 24 hrs postinfection by FITC/DAPI staining based array scan VTI HCS reader analysis; format: functional, organism-based; conditions: HEK-293T
Onyong-nyong virus = experiment: Antiviral activity against O'nyong-nyong virus infected in HEK293T cells assessed as inhibition of infectivity measured at 24 hrs postinfection by FITC/DAPI staining based array scan VTI HCS reader analysis; format: functional, cell-based; conditions: HEK-293T
Chikungunya virus [3] = experiment: Antiviral activity against wild type Chikungunya virus IMT infected in HEK293T cells assessed as inhibition of viral capsid protein at 5 uM measured at 24 hrs postinfection by Western blot method; format: functional, cell-based; conditions: HEK-293T
[4] = Cytotoxicity against HEK293T cells assessed as cell viability at antiviral EC50 after 24 hrs by cell titer-glo luminescent cell viability assay; format: cell-based, HEK-293T; conditions: human, read-out: Activity
Outline: (§1)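 HEK 293T cells, 3 × 10⁴/well, seeded overnight, then exposed 24 h to compound (0.01–100 μM, triplicate) in DMEM pH 6.8 with 10% FBS. Viability read by CellTiter-Glo luminescence. Normalized to untreated (100%) and medium blank (0%); CC50 by five-parameter curve fit.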

Chikungunya virus [5] = experiment: Antiviral activity against wild type Chikungunya virus IMT infected in HEK293T cells assessed as inhibition of nsP3 protein expression at 5 uM measured at 24 hrs postinfection by Western blot method; format: functional, cell-based; conditions: HEK-293T
Chikungunya virus [6] = experiment: Antiviral activity against Chikungunya virus infected in HEK293T cells assessed as reduction of infectivity measured at 24 hrs postinfection by gaussia luciferase reporter gene assay; format: functional, cell-based; conditions: HEK-293T
Chikungunya virus [7] = experiment: Antiviral activity against wild type Chikungunya virus IMT infected in HEK293T cells assessed as inhibition of infectivity measured at 24 hrs postinfection by FITC/DAPI staining based array scan VTI HCS reader analysis; format: functional, cell-based; conditions: HEK-293T
Chikungunya virus [8] = experiment: Antiviral activity against wild type Chikungunya virus IMT infected in HEK293T cells assessed as inhibition of E2 protein expression at 5 uM measured at 24 hrs postinfection by Western blot method; format: functional, cell-based; conditions: HEK-293T
Chikungunya virus [9] = experiment: Antiviral activity against wild type Chikungunya virus IMT infected in HEK293T cells assessed as reduction of viral E1 gene expression measured at 24 hrs postinfection by qRT-PCR method; format: functional, cell-based; conditions: HEK-293T
Chikungunya virus [10] = experiment: Antiviral activity against wild type Chikungunya virus IMT infected in HEK293T cells assessed as inhibition of capsid protein expression measured at 24 hrs postinfection by Western blot method; format: functional, cell-based; conditions: HEK-293T
[11] = Cytotoxicity against HEK293T cells assessed as reduction in cell viability after 24 hrs by cell titer-glo luminescent cell viability assay; format: cell-based, HEK-293T; conditions: human; outline: as §1
Chikungunya virus [12] = experiment: Antiviral activity against wild type Chikungunya virus IMT infected in HEK293T cells assessed as reduction of viral E1 gene expression at 2.5 uM measured at 24 hrs postinfection by qRT-PCR method relative to control; format: functional, HEK-293T
Chikungunya virus [13] = experiment: Antiviral activity against wild type Chikungunya virus IMT infected in HEK293T cells assessed as inhibition of E2 protein expression measured at 24 hrs postinfection by Western blot method; format: functional, cell-based; conditions: HEK-293T
[14] = Selectivity index, ratio of CC50 for HEK293T cells to EC50 for Chikungunya virus infected in HEK293T cells; format: toxicity, cell-based, HEK-293T; conditions: human, read-out: Ratio CC50/EC50
Chikungunya virus [15] = experiment: Antiviral activity against wild type Chikungunya virus IMT infected in HEK293T cells assessed as reduction of viral nsP1 gene expression measured at 24 hrs postinfection by qRT-PCR method; format: functional, cell-based; conditions: HEK-293T
Chikungunya virus [16] = experiment: Antiviral activity against wild type Chikungunya virus IMT infected in HEK293T cells assessed as inhibition of nsP1 protein expression measured at 24 hrs postinfection by Western blot method; format: functional, cell-based; conditions: HEK-293T
Chikungunya virus [17] = experiment: Antiviral activity against wild type Chikungunya virus IMT infected in HEK293T cells assessed as reduction of viral nsP1 gene expression at 2.5 uM measured at 24 hrs postinfection by qRT-PCR method relative to control; format: functional, HEK-293T
Chikungunya virus [18] = experiment: Antiviral activity against wild type Chikungunya virus IMT infected in HEK293T cells assessed as inhibition of nsP3 protein expression measured at 24 hrs postinfection by Western blot method; format: functional, cell-based; conditions: HEK-293T
HEK293 = experiment: Toxicity in HEK293T cells infected with Chikungunya virus IMT assessed as reduction in beta-actin protein expression at 0.1 to 5 uM measured at 24 hrs postinfection by Western blot method; format: cell-based; conditions: human, hek293, 24 h

Row | Compound | inhibition at 5 µM (Chikungunya virus [1]) [%] | EC50 (Sindbis virus) [µM] | EC50 (Onyong-nyong virus) [µM] | viability at 24 h [4] [%] | EC50 (Chikungunya virus [6]) [µM] | EC50 (Chikungunya virus [7]) [µM] | inhibition (Chikungunya virus [7]) | Activity (Chikungunya virus [9]) | inhibition (Chikungunya virus [10]) | CC50 at 24 h [11] [µM] | inhibition (Chikungunya virus [13]) | selectivity ratio [14] | Activity (Chikungunya virus [15]) | inhibition (Chikungunya virus [16]) | inhibition (Chikungunya virus [18]) | Activity (HEK293) | further results
1 | NC(=O)c1ncn([C@@H]2O[C@H](CO)[C@@H](O)[C@H]2O)n1 [RIBAVIRIN] | 10 | 5.12 | 18.4 | > 80 | 13.1 | 20 | Dose-dependent effect | – | – | – | – | – | – | – | – | – | inhibition (Chikungunya virus [2]): inactive; inhibition (Chikungunya virus [3]): inactive; inhibition (Chikungunya virus [5]): inactive; inhibition (Chikungunya virus [8]): inactive
2 | CCCNC(=O)C1CCN(C(=O)c2cc3sc(Br)cc3n2Cc2ccc(OC)cc2)CC1 | 60 | 1.14 | 2.58 | > 80 | 3.1 | 1.96 | Dose-dependent effect | Dose-dependent effect | Dose-dependent effect | > 100 | Dose-dependent effect | > 32 | Dose-dependent effect | Dose-dependent effect | Dose-dependent effect | Non-toxic | fold change (FC) (Chikungunya virus [12]): 100; fold change (FC) (Chikungunya virus [17]): 100
3 | CCCNC(=O)C1CCN(C(=O)c2cc3sc(CO)cc3n2Cc2ccc(OC)cc2)CC1 | 60 | – | – | > 80 | 4.33 | 2.39 | Dose-dependent effect | Dose-dependent effect | Dose-dependent effect | 15.5 | Dose-dependent effect | 3.6 | Dose-dependent effect | Dose-dependent effect | Dose-dependent effect | Non-toxic | –
